Experimental data: paper PMC6463388 (Biochemical Journal, 2019)

T1: AtGCL (WT γ-glutamylcysteine ligase) (Arabidopsis thaliana, UniProt P46309)
T1 sequence (P46309 74-522): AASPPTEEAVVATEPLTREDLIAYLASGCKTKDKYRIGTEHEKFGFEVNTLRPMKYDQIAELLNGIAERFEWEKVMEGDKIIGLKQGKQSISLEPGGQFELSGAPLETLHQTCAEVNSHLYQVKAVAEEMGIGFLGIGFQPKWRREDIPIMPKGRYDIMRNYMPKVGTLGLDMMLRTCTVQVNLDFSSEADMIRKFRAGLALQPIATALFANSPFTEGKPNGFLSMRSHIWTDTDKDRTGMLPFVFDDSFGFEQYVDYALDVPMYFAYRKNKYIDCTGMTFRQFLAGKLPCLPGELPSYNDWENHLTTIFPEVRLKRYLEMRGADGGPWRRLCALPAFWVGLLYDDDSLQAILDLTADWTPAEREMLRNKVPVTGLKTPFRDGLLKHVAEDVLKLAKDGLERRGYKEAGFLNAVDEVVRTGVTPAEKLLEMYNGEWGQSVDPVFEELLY


Key:
[1] = biological target: T1, AtGCL (WT γ-glutamylcysteine ligase); assay: inhibition of GCL activity; type: biochemical; details: read-out: GSH
How it was run: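 Recombinant His-tagged AtGCL from E. coli Rosetta-gami DE3, purified by Ni²⁺ affinity, cleaved with TEV protease, then passed through a second Ni²⁺ step. Pyruvate kinase/lactate dehydrogenase-coupled assay at pH 7.0 (100 mM MOPSO, 150 mM NaCl, 20 mM MgCl₂). […] Reaction started with 50 µg enzyme; A340 monitored.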

purified protein [2] = substrate: N[C@@H](CCC(=O)O)C(=O)O; assay: purified protein; type: biochemical, Arabidopsis thaliana; details: 20 mM cysteine, 20 mM ATP, 20 mM MgCl2, pH 7.0, oxidized homo-dimer
purified protein [3] = substrate: N[C@@H](CS)C(=O)O; assay: purified protein; type: biochemical, Arabidopsis thaliana; details: 20 mM ATP, 80 mM glutamate, 20 mM MgCl2, pH 7.0, oxidized homo-dimer

| activity at 2000 µM [1] [%] | Molecule | Km (purified protein [2]) [mM] | Km (purified protein [3]) [mM] |
| --- | --- | --- | --- |
| 49 ± 4 | N[C@@H](CCC(=O)N[C@@H](CS)C(=O)NCC(=O)O)C(=O)O [GSH] | – | – |
| – | AtGCL (WT γ-glutamylcysteine ligase) (Arabidopsis thaliana) (protein) AASPPTEEAVVATEPLTREDLIAYLASGCKTKDKYRIGTEHEKFGFEVNTLRPMKYDQIAELLNGIAERFEWEKVMEGDKIIGLKQGKQSISLEPGGQFELSGAPLETLHQTCAEVNSHLYQVKAVAEEMGIGFLGIGFQPKWRREDIPIMPKGRYDIMRNYMPKVGTLGLDMMLRTCTVQVNLDFSSEADMIRKFRAGLALQPIATALFANSPFTEGKPNGFLSMRSHIWTDTDKDRTGMLPFVFDDSFGFEQYVDYALDVPMYFAYRKNKYIDCTGMTFRQFLAGKLPCLPGELPSYNDWENHLTTIFPEVRLKRYLEMRGADGGPWRRLCALPAFWVGLLYDDDSLQAILDLTADWTPAEREMLRNKVPVTGLKTPFRDGLLKHVAEDVLKLAKDGLERRGYKEAGFLNAVDEVVRTGVTPAEKLLEMYNGEWGQSVDPVFEELLY | 6.64 ± 1.02 | 0.34 ± 0.12 |
